From PubChem BioAssay
Sampled rows, rich in hits. Any-hit rate of the full collection: about 2.9%.
5HT1E ag: 5-HT1E (human) receptor agonism; P28566; hit rate 0.69% among 65,000; CHO 5-HT1E Ga15 NFAT-bla reporter, FRET; 0% DMSO wells, 100% control agonist wells; AID 574; activation, % at 6 µM;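 active means activation above a set limit, the screen-wide mean activation plus 3 SD, cut at about 8.5% in these data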;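 further: 100% = positive control agonist at 1 µM giving full maximal response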
5HT1a antag: blocks the human serotonin 5-HT1a receptor; P08908; CHO 5-HT1a Ga15 NFAT-bla reporter, antagonist mode; inhibition, % at 10 µM; hit rate 0.68% among 62,000;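 active means inhibition above the mean of all tested compounds plus 3 SD, cut at about 43% in these data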;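 further: receptor stimulated by 5-CT agonist at 100 nM near EC80; beta-lactamase reporter measured by ratiometric fluorescence of a cleavable substrate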
S1P1 ag pot: activates or potentiates agonism at human S1P1 receptor; P21453; S1P1 CRE-bla cells, forskolin, beta-lactamase FRET, potentiator mode; S1P1 agonist co-added at EC20, 2 nM; 100% = saturating reference agonist, 0% = basal; activation, % at 9.5 µM; hit rate 0.57% among 56,000; AID 449;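 active means activation above a cutoff set at the mean activation of all tested compounds plus 3 SD, cut at about 54% in these data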;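 further: forskolin at 4 µM as EC80 and the EC20 agonist is SEW2871; 100% = SEW2871 at its EC100 plus forskolin at EC80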
HTR1E antagonist: antagonists of human 5-HT1E serotonin receptor. hit rate 0.99% among 65,000. inhibition, % at 6 µM. CHO 5-HT1E Ga15 NFAT-bla reporter, FRET, antagonist. AID 571. P28566;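 active means inhibition above a set limit, the mean inhibition across every tested compound plus 3 SD, cut at about 29% in these data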;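 further: signal is the 460 over 535 nm emission ratio of beta-lactamase substrate; 0% = agonist plus DMSO wells and 100% = wells without agonist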
S1P3 agonist: agonists of human S1P3 receptor; S1P3 NFAT-BLA reporter cells, agonism, FRET ratio; relative to 1 µM S1P, basal subtracted; activation, % at 4.5 µM; hit rate 0.1% among 60,000;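 active means activation above the screen-wide mean plus 3 SD, cut at about 4.5% in these data, passing the limit was not always enough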
Target sequence (Q99500 whole entry, looked up): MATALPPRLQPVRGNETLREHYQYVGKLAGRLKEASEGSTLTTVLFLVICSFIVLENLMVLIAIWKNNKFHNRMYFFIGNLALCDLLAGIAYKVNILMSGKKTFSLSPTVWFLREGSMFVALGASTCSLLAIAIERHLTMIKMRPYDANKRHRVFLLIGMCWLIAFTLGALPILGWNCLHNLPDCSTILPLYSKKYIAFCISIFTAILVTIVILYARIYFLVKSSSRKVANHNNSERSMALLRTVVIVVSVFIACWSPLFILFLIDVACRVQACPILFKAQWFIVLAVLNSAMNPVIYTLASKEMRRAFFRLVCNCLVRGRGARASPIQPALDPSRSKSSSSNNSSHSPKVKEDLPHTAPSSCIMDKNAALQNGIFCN
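Assay system: stable CHO line with human S1P3, Gα16, NFAT-BLA reporter; Detection: FRET β-lactamase substrate fluorescence, excitation 405 nm, 460/535 nm emission ratio, background-subtracted; Read-out: percent activation versus median 1 µM S1P response, basal-subtracted, per plate; Incubation: cells plated overnight, compound 4 h 37 °C, substrate 2 h RT.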
5HT1a ag: 5-HT1a (human) receptor agonism. P08908. CHO 5-HT1a Ga15 NFAT-bla reporter, FRET ratio; 0% basal, 100% maximal reference agonist. activation, % at 10 µM. hit rate 0.56% among 65,000. AID 567;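 active means activation above the screen-wide mean activation plus 3 SD, cut at about 19% in these data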;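 further: 0% = DMSO wells and 100% = 5-CT at EC100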
Numbers without * were called inactive; . = no result given.

SMILES | 5HT1E ag | 5HT1a antag | S1P1 ag pot | HTR1E antagonist | S1P3 agonist | 5HT1a ag
Cc1oc(-c2ccc(Cl)cc2)nc1CN1CCC(C(=O)NCCCN2CCOCC2)CC1 | 1 | 5 | 4 | -2 | 0 | 0
Cc1nnc(SCC(=O)Nc2ccc(N3CCOCC3)cc2)o1 | 1 | -9 | -4 | -2 | -1 | -2
O=c1c2c3c(sc2nc2sc(CN4CCOCC4)cn12)CCCC3 | 0 | 1 | -4 | 8 | 0 | -3
CCOCCCNC(=O)CC1Oc2ccc(C)cc2NC1=O (stereo unspecified) | 0 | 0 | -6 | -9 | 0 | 0
Clc1ccc(-c2nc3nc4ccccc4nc3n2Cc2ccco2)cc1 | 0 | 22 | 80* | 14 | 1 | -3
CCSc1nnc(NC(=O)c2cccc(OCc3c(C)noc3C)c2)s1 | -1 | -2 | . | -3 | . | -1
CCOC(=O)C1CCCN(C(=O)c2ccco2)C1 (stereo unspecified) | 1 | -7 | -3 | 4 | 0 | 0
O=C(C1CCN(S(=O)(=O)c2cccc3cccnc23)CC1)N1CCn2c1nc1ccccc12 | 0 | -22 | -10 | -2 | 1 | 1
CC1(C)CSC(=S)N1S(=O)(=O)c1ccccc1 | 0 | -6 | -6 | 0 | 1 | 3
CCN1CCN(S(=O)(=O)c2ccc(S(=O)(=O)N(CC)Cc3ccccc3)cc2)CC1 | -2 | -9 | 6 | -18 | -1 | 0
CC(C)Cn1c(N)c(C(=O)CSc2ccc3c(c2)OCCO3)c(=O)n(C)c1=O | 1 | 17 | 104* | 8 | -2 | 1
CC1=C(c2ccc(Cl)cc2)[N+](=O)C(C)(C)N1[O-] | 1 | . | -2 | 8 | -3 | 1
N#Cc1c(N)nc(SCc2ccccn2)c(C#N)c1-c1cccs1 | 0 | . | -26 | 30* | -2 | 5
CCCn1c(SCc2cc(=O)[nH]c3ccccc23)nc2c1c(=O)n(C)c(=O)n2C | 0 | -9 | -30 | -7 | -1 | -1
CCNc1nc(NCC)n2c(SCc3nc4ccccc4c(=O)[nH]3)nnc2n1 | -1 | 11 | -68 | 53* | 2 | -3
Cc1cc(C(=O)CSc2nc3ccccc3c(=O)n2C)c(C)n1Cc1ccc2c(c1)OCO2 | 0 | 4 | 62* | 28 | 0 | -3
Cc1cc(C)nc(N2CCCC(C(=O)NC(C)CCc3ccco3)C2)n1 (stereo unspecified) | 0 | -3 | 3 | 4 | 1 | -2
COc1cccc(N2CCN(c3ncnc4c3cnn4-c3ccc(C)cc3C)CC2)c1 | 3 | 48* | 6 | 69* | -3 | 3
COc1ccc(-c2nc(-c3ccc(Br)o3)no2)cc1OC | -1 | 18 | 82* | 26 | 0 | 1
CN(C)CCN(Cc1ccccc1)c1ccccn1 | 0 | . | 9 | -2 | -4 | 1
COc1ccc(C2=Nn3c(nnc3-c3ccccn3)SC2)cc1OC | 1 | . | -20 | 39* | 2 | 0
COc1ccc(C2=Nn3c(nnc3-c3ccccc3OC)SC2)cc1OC | 2 | 75* | -62 | 87* | 0 | -1
CC1CCCN(C(C(=O)Nc2ccc3c(c2)OCO3)c2ccccc2)C1 (stereo unspecified) | 1 | 49* | 34 | 13 | 0 | -2
O=C(NCc1ccccc1)NC1(C(=O)N2CCN(c3ncccn3)CC2)CCCCC1 | 0 | 5 | -24 | -1 | 0 | -1
NC(Cc1ccc2nonc2c1)C(=O)O (stereo unspecified) | 0 | 3 | -11 | -11 | 0 | 54*
SMILES | 5HT1E ag | 5HT1a antag | S1P1 ag pot | HTR1E antagonist | S1P3 agonist | 5HT1a ag
COc1ccc2[nH]c3c(N4CCN(Cc5ccc6c(c5)OCO6)CC4)ncnc3c2c1 | -1 | . | -10 | 29* | -2 | 2
O=S(CCc1ccncc1)Cc1ccccc1 (stereo unspecified) | 0 | . | 4 | 6 | 3 | 40*
O=C(NC1CCCC1)C(c1cccs1)N(CC1CCCO1)C(=O)Cc1cccs1 (stereo unspecified) | 0 | 44* | 4 | 3 | -2 | 0
C=CCSc1nc2ccccc2n1Cc1nnc(-c2cccs2)o1 | 18* | 9 | 12 | 5 | 0 | 5
CC(=O)NC(CCS(C)(=O)=O)C(=O)Nc1cc(Cl)ccc1Cl (stereo unspecified) | 0 | 9 | 12 | -5 | 0 | 120*
Cc1nn(C(C)C(=O)O)c2ccccc12 (stereo unspecified) | -1 | -48 | -12 | 3 | 0 | 0
Cn1c(N2CCN(C(=O)Nc3ccc(C(F)(F)F)cc3)CC2)nc2ccccc21 | 2 | -6 | 20 | -5 | 0 | 0
c1ccc(-n2cnnc2SCc2cn3ccsc3n2)cc1 | 0 | 0 | -4 | 3 | -1 | 1
CCCCCNC(CC(=O)Nc1ccc(OC)cc1)C(=O)O (stereo unspecified) | -1 | -14 | 0 | 5 | -1 | -2
O=C(Nc1ccc(S(=O)(=O)NCc2ccco2)cc1)c1ccc2ccccc2n1 | 0 | 49* | 96* | 4 | 0 | -1
O=C1C(Cl)=C(N2CCCCC2)C(=O)N1c1ccccc1 | -1 | 17 | 8 | -6 | -2 | 0
CN(C)CCN(Cc1ccccc1)c1ccnc(N(C)C)c1C#N | 21* | -1 | . | 6 | -1 | 4
CC1(C)Cc2c(c(=S)nc(-c3ccccc3)n2CCOCCO)CO1 | 18* | -20 | . | 7 | . | 0
COCCN1C(=O)C(CC(=O)Nc2ccc(C(C)=O)cc2)SC1=Nc1ccccc1 (stereo unspecified) | 0 | 4 | -26 | 1 | -2 | 172*
Cc1nnc(SCC(=O)Nc2nc3c(s2)CC(C)CC3)s1 (stereo unspecified) | 0 | -3 | 26 | 4 | 0 | -1
COc1ccc(CC(=O)Nc2cc(C)c3c(=O)oc4ccccc4c3n2)cc1 | 0 | -23 | -13 | 5 | -1 | 3
CCN(CC)C(=O)c1cn(CC)c(=O)c2cc(OC)c(OC)cc12 | -1 | -5 | . | -1 | . | -1
Cc1ccc(C)c(NC(=O)c2ccc3c(c2)N(Cc2ccc(F)cc2)C(=O)CS3=O)c1 (stereo unspecified) | 0 | 4 | -28 | 4 | 0 | 47*
COc1ccc(CCNc2ncnc3c2oc2ccccc23)cc1OC | 0 | 5 | 116* | 12 | -1 | 0
Clc1ccc(C2=Nn3c(nnc3-c3n[nH]c4c3CCC4)SC2)cc1Cl | 0 | -10 | -100 | 20 | 0 | -3
N#Cc1ccc(N2CCN(C(=O)c3cccc(F)c3)CC2)c(F)c1 | 1 | 2 | 7 | 15 | -2 | -1
CC(C)(C)c1[nH]nc2c1C(Cc1ccccc1)C(C#N)=C(N)O2 (stereo unspecified) | 0 | -5 | -15 | -5 | -1 | -1
CCOC(=O)C1CCCN(C(=O)Cn2nc(Cc3cccnc3)c3ccccc3c2=O)C1 (stereo unspecified) | 1 | 0 | -20 | -1 | 0 | 38*
